Bioassay records: PubChem BioAssay, Sanford-Burnham Center for Chemical Genomics
SENP6 block – blocks the human protease SENP6 | Recombinant SENP6 catalytic domain, aminoluciferin luminescence | inhibition, % at 10 µM | 330,000 compounds, 1.8% hits | AID 2599;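 active = inhibition above about 50% at the single tested dose, limit read from the data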
Target sequence (Q9GZR1 628-1112 limits assumed): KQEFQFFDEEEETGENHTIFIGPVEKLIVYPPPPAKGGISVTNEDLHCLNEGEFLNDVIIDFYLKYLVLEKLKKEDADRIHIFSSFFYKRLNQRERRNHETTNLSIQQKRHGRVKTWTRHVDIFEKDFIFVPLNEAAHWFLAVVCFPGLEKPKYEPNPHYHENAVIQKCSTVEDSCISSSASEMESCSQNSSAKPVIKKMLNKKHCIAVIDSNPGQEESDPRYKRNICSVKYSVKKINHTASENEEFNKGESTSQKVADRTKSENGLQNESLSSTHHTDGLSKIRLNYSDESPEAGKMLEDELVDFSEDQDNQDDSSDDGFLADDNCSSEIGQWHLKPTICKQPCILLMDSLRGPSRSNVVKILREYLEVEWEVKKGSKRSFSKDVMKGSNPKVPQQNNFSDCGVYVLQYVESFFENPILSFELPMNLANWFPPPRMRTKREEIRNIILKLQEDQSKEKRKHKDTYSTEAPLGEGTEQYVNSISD
SENP1 FRET inh – SENP1 (human) catalytic domain inhibition | Q9P0U3 | recombinant SENP1 catalytic domain, CyPet-SUMO1-YPet FRET cleavage | inhibition, % at 10 µM | 360,000 compounds, 0.21% hits;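 active = inhibition at least 30% at 10 µM, raw YFP signal under a set limit, fluorescence ratio 0.5 to 1.5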
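Assay system: hSENP1 catalytic domain, recombinant. Amount: SENP1 enzyme, 20 pM final. Schedule: 50 min reaction, RT, dark. Technique: FRET, CFP and YFP emission. Control set: no-enzyme wells low, DMSO-plus-enzyme wells high control.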
SENP7 inh – blocks the human protease SENP7; Q9BQF6; 330,000 compounds, 1.5% hits; AID 434973; inhibition, % at 5 µM; recombinant SENP7, Z-RLRGG-aminoluciferin luminescence, 40 min;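 active = inhibition above about 50% at the single test dose, limit read from the data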
SENP8 block-1 – SENP8 (human) protease inhibition. inhibition, % at 20 µM. 360,000 compounds, 0.64% hits. recombinant SENP8, Nedd8 substrate fluorescence. AID 602440. Q96LD8; in the data active = inhibition mostly above about 40%, no sharp cut-off; inactive = mostly below about 27%
SENP8 block-2 – blocks the human protease SENP8; 330,000 compounds, 1.2% hits; purified SENP8, Z-RLRGG-aminoluciferin cleavage, luminescence; inhibition, % at 10 µM; in the data active = inhibition above about 50%
SENP8 conf – confirmation of human SENP8 protease inhibitors; shares compounds with SENP8 block-1; inhibition, % at 25 µM; 1,400 compounds, 15% hits; purified SENP8, Nedd8-AMC/pro-Nedd8 cleavage fluorescence, 30 min; in the data active = inhibition mostly above about 39%, no sharp cut-off; inactive = mostly below about 34%
Large screens that a line does not name were inactive (follow-up assays come after a bar, where shown). A selection: hits, their analogues and other compounds. The true share with any hit is near 2.5%.

CCOC1=C2CN(S(=O)(=O)c3ccc(C)cc3)[C@H](c3ccccc3)C[C@@H]2N(S(=O)(=O)c2ccccc2C)[C@H](c2ccccc2)C1	none (no result: SENP6 block, SENP7 inh, SENP8 block-2)
COc1cc(SC#N)ccc1N=Cc1c(C)[nH]n(-c2ccc(Cl)cc2)c1=O	SENP8 block-1 61.3 | SENP8 conf inactive
CCN(CC)c1ccc(C=Nc2ccc(C)cc2)c(O)c1	none
Cc1cc(N2CCCCC2)n2ncc(-c3ccc(Cl)cc3)c2n1	none
C/C(=N\NS(=O)(=O)c1ccc(C(C)(C)C)cc1)c1ccccc1	none
Cc1onc(-c2ccccc2)c1C(=O)NCCc1ccc(Cl)cc1	SENP8 block-1 51.0 | SENP8 conf inactive
O=C(Cn1ncc2c([nH]c3ccccc32)c1=O)N1CCc2ccccc2C1	none
COc1cccc(NC(=O)CN(C)CC(=O)Nc2cccc(C(F)(F)F)c2)c1	none
CC(=O)N1CCN(C(=O)CCC(=O)O)CC1	SENP8 block-1 54.2 | SENP8 conf inactive
O=c1cc(-c2cccc([N+](=O)[O-])c2)[nH][nH]1	SENP8 block-1 42.9 | SENP8 conf inactive
COC/C=C/C1=CC2=CC(=O)C(C)(OC(=O)c3cnc4ccccc4n3)C(=O)C2=CN1CCCCO (centres undefined)	SENP8 block-1 56 | SENP8 conf 46
COc1ccc(NC(=O)c2cc3cccc(OC)c3oc2=Nc2ccc(C(=O)O)cc2)cc1OC	none (no result: SENP6 block, SENP7 inh, SENP8 block-2)
O=C(O)c1cc(NC(=O)c2ccccc2[N+](=O)[O-])ccc1O	none
CS(=O)(=O)CCC(C(=O)OCc1ccc(Cl)cc1)N1C(=O)c2ccccc2C1=O (centres undefined)	none
Cc1c(NC(=O)c2cccs2)cccc1NC(=O)c1cccs1	none
CN1CCN(CC(=O)n2c3c(c4ccccc42)CCCC3)CC1	SENP8 block-1 44.5 | SENP8 conf inactive
CN(C)S(=O)(=O)c1cccc(NC(=O)c2cccc(N3C(=O)CCC3=O)c2)c1	none
Cc1ccc(NC(=O)CSCC(=O)N2CCCc3ccccc32)cc1	none
Cc1ccc(C(=O)COc2ccccc2-c2ccccc2)cc1	SENP8 block-1 45.2 | SENP8 conf inactive
COc1c(O)cc2c(c1O)[C@@H]1O[C@H](CO)[C@@H](O)[C@H](O)C1OC2=O (some centres undefined)	SENP8 block-1 43.2 | SENP8 conf inactive
C[C@H](CO)N1C[C@H](C)[C@@H](CN(C)S(=O)(=O)c2cccc(F)c2)Oc2ncc(Br)cc2C1=O	none (no result: SENP6 block, SENP7 inh, SENP8 block-2)
Cc1cc(NC(=O)CSc2nnc(C3COc4ccccc4O3)n2N)no1 (centres undefined)	SENP8 block-1 43 | SENP8 conf inactive
N/C(=N\O)c1ccc([N+](=O)[O-])s1	none
CC(/C=C/c1ccccc1)=N/NC(=O)Cn1nnc(N)n1	none
CCCN1C(=O)/C(=C/c2ccc(C)o2)SC1=Nc1ccc(OC)cc1	none
CC(=O)c1cccc(S(=O)(=O)NCCC(=O)O)c1	none
CCC1=NN(C(=O)c2ccc([N+](=O)[O-])cc2)C(O)(c2ccccc2)C1 (centres undefined)	SENP8 block-1 50 | SENP8 conf inactive
O=C(COC(=O)c1ccc([N+](=O)[O-])o1)NCc1ccc2c(c1)OCO2	SENP8 block-1 41.2 | SENP8 conf 76.1
O=C(O)c1ccccc1S(=O)(=O)NCC(O)COC1CCCCC1 (centres undefined)	SENP8 block-1 43.4 | SENP8 conf inactive
O=C(Nc1nc2ccccc2[nH]1)c1ccccc1[N+](=O)[O-]	none
CC(C)C(=O)NS(=O)(=O)c1ccc(N)cc1	SENP8 block-1 47 | SENP8 conf inactive
COc1ccc2c(CN3CCCCCCC3)cc(=O)oc2c1	none (no result: SENP6 block, SENP7 inh, SENP8 block-2)
COc1ccc(Nc2nc(NN)nc(C)c2[N+](=O)[O-])cc1	SENP8 block-1 60.1 | SENP8 conf inactive
O=[N+]([O-])c1ccc(N2CCN(c3nc(-c4ccc(Cl)cc4)cs3)CC2)cc1	SENP8 block-1 42.8 | SENP8 conf inactive
O=C(NC(=S)Nc1cccc2c(O)cccc12)c1ccccc1[N+](=O)[O-]	SENP8 block-1 47 | SENP8 conf inactive
CCN(CC)C(=O)CSc1n[nH]c(=S)n1N	SENP8 block-1 44.3 | SENP8 conf inactive
COc1cccc(C(=O)N/N=C(\C)CC(=O)Nc2ccc(N(C)C)cc2)c1	none
CC(NC(=O)COC(=O)c1ccc([N+](=O)[O-])o1)c1ccccc1 (centres undefined)	SENP8 block-1 57.1 | SENP8 conf 87.9
Cc1c(C)c(C)c(C(=O)C2CCN(c3ccc([N+](=O)[O-])cn3)CC2)c(C)c1C	SENP8 block-1 44.0 | SENP8 conf inactive
CC(C)(C)c1cc(=O)n(-c2ccccc2)[nH]1	SENP8 block-1 86.7 (no result: SENP6 block, SENP7 inh, SENP8 block-2) | SENP8 conf inactive
Cc1cnc(C(=O)Nc2ccc(C(C)C)cc2)cn1	none
COc1cccc(NC(=S)NN=C2CCC(C(C)(C)C)CC2)c1 (centres undefined)	SENP8 block-1 47 | SENP8 conf inactive
COc1ccc2[nH]c(C(=O)Nc3ccc(C)c(F)c3)cc2c1	none
CC(C)OC(=O)CSc1nnc(-c2ccccn2)n1-c1ccccc1	SENP8 block-1 45 | SENP8 conf inactive
COc1ccc(CCNC(=O)COC(=O)c2ccc(S(=O)(=O)N3CCCC3)cc2)cc1OC	none
CCOc1cc(C(c2c(C)[nH][nH]c2=O)c2c(C)[nH][nH]c2=O)ccc1OS(=O)(=O)c1ccccc1	SENP8 block-1 44.4 | SENP8 conf 46.7
COc1ccccc1N(CC(=O)NC1CCCC1)C(=O)c1csnn1	SENP8 block-1 44.7 | SENP8 conf inactive
O=C(CN(C1CCCCC1)S(=O)(=O)c1ccc(F)cc1)NCC1CCCO1 (centres undefined)	SENP8 block-1 46 (no result: SENP6 block, SENP7 inh, SENP8 block-2) | SENP8 conf inactive
CC(C(=O)NCCN1CCOCC1)(c1ccccc1)c1ccccc1	SENP8 block-1 67.1 | SENP8 conf inactive
CCC(=O)N1CCC1(C)C(=O)Nc1cc(OC)ccc1OC (centres undefined)	none (no result: SENP6 block, SENP7 inh, SENP8 block-2)
CCN(CC)c1ccc(N=Cc2ccc(N(CC)CC)cc2O)cc1	SENP8 block-1 57.6 | SENP8 conf inactive
O=C(/C=C/c1ccc([N+](=O)[O-])cc1)c1cccs1	none
COC(=O)c1ccc(NC(=O)CN(c2ccc(OC)cc2)S(C)(=O)=O)cc1	SENP8 block-1 41 | SENP8 conf inactive
O=C(NCc1ccc2c(c1)OCO2)C1CC(c2ccccc2O)=NO1 (centres undefined)	none
Cc1cc(NS(=O)(=O)c2ccc(NC(=O)C(CC(C)C)N3C(=O)c4ccccc4C3=O)cc2)nc(C)n1 (centres undefined)	SENP8 block-1 42.4 | SENP8 conf inactive
O=C(/C=C/c1ccc(-c2ccccc2[N+](=O)[O-])o1)c1ccccc1	none (no result: SENP6 block, SENP7 inh, SENP8 block-2)
O=C(NNC(=O)c1ccccc1O)c1cc2ccccc2o1	none
